Seven molecules from ChEMBL document CHEMBL4602689, “Absolute Configuration and Antibiotic Activity of Piceamycin” (J Nat Prod, 2020) can be followed below.

One assay concerns Enterococcus faecalis. The assay can be described thus: Antibacterial activity against Enterococcus faecalis ATCC 19433 assessed as reduction in microbial growth after 24 hrs by two-fold serial dilution method. It is filed as functional. Particulars: ATCC 19433, 24 h. The method in brief: (§1)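 Strains grown overnight in Mueller–Hinton broth at 37 °C, centrifuged and washed twice in sterile water. DMSO stocks were 2-fold serially diluted in MHB (128 to 0.015 μg/mL). Final inoculum was 5 × 10⁴ cfu/mL, incubated 24 h at 37 °C. MIC is the lowest concentration inhibiting growth. Controls were ampicillin, tetracycline, streptomycin and DMSO.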

The next assay relates to Salmonella enterica. The assay can be described thus: Antibacterial activity against Salmonella enterica ATCC 14028 assessed as reduction in microbial growth after 24 hrs by two-fold serial dilution method. It is filed as functional. The following applies: ATCC 14028, 24 h. The method in brief:
as §1

In the next assay the test system is SK-HEP1. In words: Antiproliferative activity against human SKHEP1 cells assessed as reduction in cell viability by sulforhodamine B assay. In kind it is functional, cell-based. The essentials: (§2)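 Cells kept in DMEM with 10% heat-inactivated FBS plus penicillin, streptomycin and amphotericin B, at 37 °C and 5% CO₂. SRB assay: cells seeded in 96-well plates and treated for the indicated times, with 30-min zero-day controls. Fixed, stained with 0.4% SRB in 1% acetic acid, solubilized in 10 mM Tris pH 10.0, absorbance at 515 nm. IC50 by nonlinear regression.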

Another assay concerns Escherichia coli. The assay can be described thus: Antibacterial activity against Escherichia coli ATCC 25922 assessed as reduction in microbial growth after 24 hrs by two-fold serial dilution method. In kind it is functional. Particulars: ATCC 25922, 24 h. The essentials:
as §1

The next assay deals with A549. In words: Antiproliferative activity against human A549 cells assessed as reduction in cell viability by sulforhodamine B assay. It is filed as functional, cell-based. The essentials:
(§3)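 Cells kept in RPMI 1640 with 10% heat-inactivated FBS plus penicillin, streptomycin and amphotericin B, at 37 °C and 5% CO₂. Cells seeded in 96-well plates and treated for the indicated times; zero-day controls read after 30 min. Fixed, stained with 0.4% SRB in 1% acetic acid, dye dissolved in 10 mM Tris pH 10.0, A515 read. IC50 by nonlinear regression.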
In general terms: Sulforhodamine B stains cellular protein and so reports cell mass.

A further assay deals with Klebsiella pneumoniae. The assay can be described thus: Antibacterial activity against Klebsiella pneumoniae ATCC 10031 assessed as reduction in microbial growth after 24 hrs by two-fold serial dilution method. In kind it is functional. The following applies: ATCC 10031, 24 h. The method in brief: as §1
The subject of a further assay is MDA-MB-231. The assay can be described thus: Antiproliferative activity against human MDA-MB-231 cells assessed as reduction in cell viability by sulforhodamine B assay. It is filed as functional, cell-based. The method in brief:
as §2

Another assay relates to Bacillus thuringiensis. The assay can be described thus: Antibacterial activity against Bacillus thuringiensis KACC 10168 assessed as reduction in microbial growth after 24 hrs by two-fold serial dilution method. It is filed as functional. Particulars: KACC 10168, 24 h. The essentials: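 Bacteria grown overnight in tryptic soy broth at 28 °C, centrifuged and washed twice in sterile water. Compounds in DMSO were serially diluted 2-fold in TSB from 128 to 0.015 μg/mL. Final inoculum was 5 × 10⁴ cfu/mL, incubated 24 h at 28 °C. MIC taken as the lowest concentration inhibiting growth. Controls were ampicillin, tetracycline, streptomycin and DMSO.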

The test system of the next assay is SNU-638. The assay can be described thus: Antiproliferative activity against human SNU638 cells assessed as reduction in cell viability by sulforhodamine B assay. It is filed as functional, cell-based. The essentials:
as §3

For the next assay, the system named is HCT-116. The assay can be described thus: Antiproliferative activity against human HCT116 cells assessed as reduction in cell viability by sulforhodamine B assay. It is filed as functional, cell-based. The method in brief:
as §3

The next assay has as its system K562. In words: Antiproliferative activity against human K562 cells assessed as reduction in cell viability by sulforhodamine B assay. It is filed as functional, cell-based. The essentials:
as §3

A further assay relates to Proteus hauseri. The assay can be described thus: Antibacterial activity against Proteus hauseri NBRC 3851 assessed as reduction in microbial growth after 24 hrs by two-fold serial dilution method. In kind it is functional. The following applies: NBRC 3851, 24 h. The method in brief: as §1
Another assay has as its system Enterococcus faecium. In words: Antibacterial activity against Enterococcus faecium ATCC 19434 assessed as reduction in microbial growth after 24 hrs by two-fold serial dilution method. It is filed as functional. Particulars: ATCC 19434, 24 h. The method in brief:
as §1

For a further assay, the system named is Staphylococcus aureus. The assay can be described thus: Antibacterial activity against Staphylococcus aureus ATCC 25923 assessed as reduction in microbial growth after 24 hrs by two-fold serial dilution method. In kind it is functional. Particulars: ATCC 25923, 24 h. The method in brief:
as §1

The next assay concerns Aspergillus fumigatus. The assay can be described thus: Growth inhibition of Aspergillus fumigatus HIC 6094. It is filed as functional, organism-based.
For a further assay, the system named is Trichophyton rubrum. In words: Growth inhibition of Trichophyton rubrum NBRC 9185. It is filed as functional, organism-based.
In another assay the test system is Candida albicans. The assay can be described thus: Growth inhibition of Candida albicans ATCC 10231. It is filed as functional, organism-based.
Assay [1] has as its system Trichophyton mentagrophytes. In words: Growth inhibition of Trichophyton mentagrophytes IFM 40996. In kind it is functional, organism-based.

Activity calls are given as the source filed them. A value given as a limit tells only on which side of the number the result lay.

Take `CC1=C/C[C@@H](O)CC(=O)/C=C/C=C/C=C\C=C\C=C/[C@@H](C)CNC(=O)\C=C/C=C\C=C\1`: the MIC (usually the smallest concentration in the dilution series that meets the test's criterion for growth inhibition) is greater than 130 µg/mL in the assay on Enterococcus faecalis; 130 µg/mL in the assay with Salmonella enterica; greater than 130 µg/mL in the assay with Escherichia coli; greater than 130 µg/mL in the assay on Klebsiella pneumoniae; 380 µg/mL in the assay with Bacillus thuringiensis; 130 µg/mL in the assay on Proteus hauseri. Further, the results for the MIC with Enterococcus faecium and in the assay on Staphylococcus aureus were 130 µg/mL and greater than 130 µg/mL, respectively. The IC50 (usually the concentration that inhibits the measured activity by half) was 1870 nM in the assay on SK-HEP1; 780 nM in the assay with A549; 1000 nM in the assay with MDA-MB-231; 850 nM with SNU-638; 1010 nM with HCT-116; 960 nM in the assay on K562.
In the case of `CN(C)[C@@H]1C(O)=C(C(N)=O)C(=O)[C@@]2(O)C(O)=C3C(=O)c4c(O)cccc4[C@@](C)(O)[C@H]3C[C@@H]12` [TETRACYCLINE], in the assay on Klebsiella pneumoniae, the MIC came out at 0.44 µg/mL.
On to `COc1cc([C@@H]2c3cc4c(cc3[C@@H](O[C@@H]3O[C@@H]5CO[C@@H](C)O[C@H]5[C@H](O)[C@H]3O)[C@H]3COC(=O)[C@H]23)OCO4)cc(OC)c1O` [ETOPOSIDE], for which the IC50 is 380 nM in the assay on SK-HEP1; 600 nM with A549; 3320 nM in the assay with MDA-MB-231; 520 nM with SNU-638; 1360 nM with HCT-116; 980 nM in the assay on K562.
For `CC1=C\C[C@@H](O)CC(=O)/C=C/C=C/C=C\C=C\C=C/[C@@H](C)CNC(=O)\C=C/C=C/C=C/1`, the “growth inhibition (GI)” value (with Aspergillus fumigatus; with Trichophyton rubrum; in the assay on Candida albicans; in [1]) was “inactive” in each case.
Consider `CC1(C)S[C@@H]2[C@H](NC(=O)[C@H](N)c3ccccc3)C(=O)N2[C@H]1C(=O)O` [AMPICILLIN], for which the MIC was 0.5 µg/mL in the assay on Enterococcus faecalis; 0.25 µg/mL with Salmonella enterica; 16 µg/mL in the assay on Escherichia coli; greater than 130 µg/mL in the assay on Klebsiella pneumoniae; 0.03 µg/mL in the assay with Proteus hauseri; 1 µg/mL in the assay with Enterococcus faecium. In addition, the MIC with Staphylococcus aureus was determined as 0.17 µg/mL.
Regarding `C[C@@H]1\C=C/C=C/C=C\C=C\C=C\C(=O)C2=C(O)C(=O)C[C@@]2(C)/C=C/C=C\C=C/C(=O)NC1`, the MIC in the assay on Enterococcus faecalis was 32 µg/mL; with Salmonella enterica, 0.083 µg/mL; in the assay on Escherichia coli, greater than 130 µg/mL; in the assay on Klebsiella pneumoniae, greater than 130 µg/mL; with Bacillus thuringiensis, 3.2 µg/mL; in the assay on Proteus hauseri, 0.025 µg/mL. For the same molecule, the MIC in the assay with Enterococcus faecium came out at 5.3 µg/mL; with Staphylococcus aureus it was 0.025 µg/mL. Also, the “growth inhibition (GI)” value (with Aspergillus fumigatus; in the assay with Trichophyton rubrum; with Candida albicans; in [1]) was “inactive” each time. Also, the concentration for half-maximal inhibition (IC50) in the assay with SK-HEP1 amounted to 320 nM; in the assay with A549, 280 nM; with MDA-MB-231, 660 nM; with SNU-638, 380 nM; with HCT-116 it was 220 nM; with K562 it was 740 nM.
`CN[C@@H]1[C@H](O[C@H]2[C@H](O[C@H]3[C@H](O)[C@@H](O)[C@H](N=C(N)N)[C@@H](O)[C@@H]3N=C(N)N)O[C@@H](C)[C@]2(O)C=O)O[C@@H](CO)[C@H](O)[C@H]1O` [STREPTOMYCIN]: in the assay on Bacillus thuringiensis, the MIC was 130 µg/mL.
